Measurements: ChEMBL document CHEMBL3872223, “Synthetic, enzyme kinetic, and protein crystallographic studies of C-β-d-glucopyranosyl pyrroles and imidazoles reveal and explain low nanomolar inhibition of human liver glycogen phosphorylase” (Eur J Med Chem, 2016)
Activity calls are given as the source filed them. No cut-off for these calls is given here.

Tests used:
[1] = target: T1, Glycogen phosphorylase, liver form (Homo sapiens, UniProt P06737); assay: (§1) Competitive inhibition of His6-tagged human liver glycogen phosphorylase-a expressed in Escherichia coli BL21 Gold (DE3) assessed as release of inorganic phosphate using varying levels of glucose-1-phosphate and constant concentration of AMP and glycogen measured after 1 min by Dixon plot method
T1 sequence (P06737 whole entry): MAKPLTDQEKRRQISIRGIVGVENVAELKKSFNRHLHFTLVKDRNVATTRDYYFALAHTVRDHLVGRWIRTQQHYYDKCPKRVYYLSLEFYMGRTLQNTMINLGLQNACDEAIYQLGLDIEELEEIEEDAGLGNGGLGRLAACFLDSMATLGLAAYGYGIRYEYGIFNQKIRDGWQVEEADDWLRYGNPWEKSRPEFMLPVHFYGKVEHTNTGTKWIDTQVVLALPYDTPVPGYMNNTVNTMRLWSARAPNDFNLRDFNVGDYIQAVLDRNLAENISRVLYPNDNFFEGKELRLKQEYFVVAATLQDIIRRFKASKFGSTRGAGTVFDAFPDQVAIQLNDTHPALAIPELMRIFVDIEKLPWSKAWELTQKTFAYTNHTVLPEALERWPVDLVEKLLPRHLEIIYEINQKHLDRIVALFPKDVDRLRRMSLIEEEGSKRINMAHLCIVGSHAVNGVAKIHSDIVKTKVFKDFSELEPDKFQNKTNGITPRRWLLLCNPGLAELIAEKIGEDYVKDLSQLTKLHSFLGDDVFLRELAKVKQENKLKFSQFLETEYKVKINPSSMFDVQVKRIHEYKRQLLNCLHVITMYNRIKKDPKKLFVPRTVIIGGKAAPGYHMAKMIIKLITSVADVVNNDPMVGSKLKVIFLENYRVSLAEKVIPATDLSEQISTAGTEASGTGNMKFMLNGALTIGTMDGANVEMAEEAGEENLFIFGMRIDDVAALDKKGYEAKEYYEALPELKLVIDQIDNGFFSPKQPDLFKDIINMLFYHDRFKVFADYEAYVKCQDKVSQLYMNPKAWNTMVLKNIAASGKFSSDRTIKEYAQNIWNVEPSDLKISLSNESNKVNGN

[2] = target: T2, Glycogen phosphorylase, muscle form (Oryctolagus cuniculus, UniProt P00489); assay: Inhibition of rabbit muscle glycogen phosphorylase-b assessed as release of inorganic phosphate from glucose-1-phosphate in presence of AMP and glycogen
T2 sequence (P00489 whole entry): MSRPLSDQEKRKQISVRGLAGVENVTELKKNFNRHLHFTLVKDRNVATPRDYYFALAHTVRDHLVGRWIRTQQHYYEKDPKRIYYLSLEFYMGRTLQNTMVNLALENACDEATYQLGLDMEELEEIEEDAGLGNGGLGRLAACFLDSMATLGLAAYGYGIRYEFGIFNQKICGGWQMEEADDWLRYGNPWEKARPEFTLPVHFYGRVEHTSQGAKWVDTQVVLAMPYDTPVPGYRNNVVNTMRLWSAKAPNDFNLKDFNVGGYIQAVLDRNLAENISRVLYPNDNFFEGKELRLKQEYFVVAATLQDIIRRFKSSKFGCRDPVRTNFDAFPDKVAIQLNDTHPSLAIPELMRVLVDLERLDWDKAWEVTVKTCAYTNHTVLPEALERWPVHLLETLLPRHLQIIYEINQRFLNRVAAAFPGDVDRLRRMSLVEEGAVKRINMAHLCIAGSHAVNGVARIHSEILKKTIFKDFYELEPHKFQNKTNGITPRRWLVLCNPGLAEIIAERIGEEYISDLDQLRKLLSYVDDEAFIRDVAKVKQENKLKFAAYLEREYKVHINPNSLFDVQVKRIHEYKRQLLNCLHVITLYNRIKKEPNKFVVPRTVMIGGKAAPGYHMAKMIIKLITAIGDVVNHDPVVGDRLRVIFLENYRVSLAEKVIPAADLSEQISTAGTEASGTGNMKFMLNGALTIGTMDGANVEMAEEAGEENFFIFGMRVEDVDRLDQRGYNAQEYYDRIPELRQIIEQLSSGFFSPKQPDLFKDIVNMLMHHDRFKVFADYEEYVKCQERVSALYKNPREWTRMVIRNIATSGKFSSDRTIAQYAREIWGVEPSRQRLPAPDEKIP
Summary of the method: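 Isolated rabbit skeletal muscle GPb was assayed in 30 mM imidazole/HCl pH 6.8 with 60 mM KCl, 0.6 mM EDTA and 0.6 mM DTT. […] Initial velocities were derived from pseudo-first order rate constants.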

[3] = target: T2, Glycogen phosphorylase, muscle form; assay: Competitive inhibition of rabbit muscle glycogen phosphorylase-a assessed as release of inorganic phosphate using varying levels of glucose-1-phosphate and constant concentration of AMP and glycogen measured after 1 min by Dixon plot method
Summary of the method: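 Rabbit muscle GPa was made by phosphorylating rmGPb with a truncated catalytic γ subunit of rabbit muscle phosphorylase kinase. It was assayed in 30 mM imidazole/HCl pH 6.8 containing 60 mM KCl, 0.6 mM EDTA, 0.6 mM DTT and 0.2% w/v glycogen, with Glc-1-P and inhibitor both varied. Initial velocities were calculated from pseudo-first order rate constants.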

[4] = target: T3, Glycogen phosphorylase, liver form (Homo sapiens) (UniProt P06737); assay: as §1, with “Lineweaver-Burk” for “Dixon”; format: tissue-based
T3 sequence (whole entry): T1 sequence (P06737 whole entry)

[5] = target: T2, Glycogen phosphorylase, muscle form; assay: Competitive inhibition of rabbit muscle glycogen phosphorylase-b in presence of varying glucose-1-phosphate levels and AMP

| Ki [1] [µM] | IC50 [2] [µM] | Ki [3] [µM] | inhibition [4] | Ki [5] [µM] | Compound |
| --- | --- | --- | --- | --- | --- |
| 4280 | – | – | – | – | OC[C@H]1O[C@H](O)[C@H](O)[C@@H](O)[C@@H]1O |
| – | 625 | – | – | – | OC[C@H]1O[C@@H](c2cc3ccccc3[nH]2)[C@H](O)[C@@H](O)[C@@H]1O |
| 0.026 | – | 0.065 | Active | – | OC[C@H]1O[C@@H](c2nc(-c3ccc4ccccc4c3)c[nH]2)[C@H](O)[C@@H](O)[C@@H]1O |
| – | – | – | – | 5.1 | O=C1CNC(=S)N1 [THIOHYDANTOIN] |
| 0.156 | – | 0.226 | Active | – | OC[C@H]1O[C@@H](c2nc(-c3ccccc3)c[nH]2)[C@H](O)[C@@H](O)[C@@H]1O |
